BaF3 parental: parental Ba/F3 viability inhibition as JAK2V617F counter-screen; CellTiter-Glo ATP luminescence; inhibition, % at 5.6 µM; 1.1% of 220,000 active;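 active means inhibition above a per-campaign cutoff, the mean inhibition of all tested compounds plus 3 SD, cut at about 27% in these data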
Ba/F3 V617F tox: reduce viability of Ba/F3 cells dependent on JAK2V617F; Ba/F3 EpoR-JAK2V617F viability, ATP luminescence; inhibition, % at 5.6 µM; 1.1% of 220,000 active; AID 1446;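 active means inhibition above the campaign mean plus 3 SD over all tested compounds, cut at about 24% in these data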;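 further: cytokine-independent growth of Ba/F3 cells driven by EpoR plus mutant JAK2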
APP 5UTR inh: APP translation inhibition | 0.82% of 190,000 active | SH-SY5Y APP 5'UTR-luciferase reporter, luminescence | AID 1285 | inhibition, % at 2 µM;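 active means inhibition above a set limit, derived from the sample mean plus 3 SD, cut at about 45% in these data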
b-catenin transl: modulators of beta-catenin nuclear translocation. HeLa beta-catenin nuclear translocation, immunofluorescence imaging. nuclear translocation activity, % at 5 µM. 0.3% of 190,000 active;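 active means nuclear translocation activity above 50% at 5 µM, with a well cell count of 50 or more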;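 further: per-cell ratio of nuclear to cytoplasmic median beta-catenin stain intensity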
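Read-out: Nuclear/cytoplasmic beta-catenin signal ratio, % activation | Assay system: Human HeLa cell line | Times: 24 h compound exposure at 37°C, 5% CO2 | Signal: Fluorescence imaging of beta-catenin antibody stain plus DAPI | Dosing: 5 µM primary, 0.02–20 µM confirmation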
MT stabilizer: microtubule stabilization, imaging screen. HeLa tubulin immunostaining HCS, 24 h; share of cells brighter than vehicle mean+2SD. % tubulin-high responders, % at 10 µM. 0.83% of 200,000 active;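 active means plate Z-score above 3 for both tubulin-high and condensed-nucleus cell shares, with cell loss under 80%, at 10 µM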;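 further: anti alpha tubulin signal scored within the nucleus-defined area of each cell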
L major viab: reduces viability of Leishmania major promastigotes; resazurin fluorescence viability; 9% of 200,000 active; inhibition, % at 10 µM; in the data active means inhibition above about 50%;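 further: promastigotes grown with compound for 44 hours at 28 °C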
Hits are given with their value; – = inactive; · = no result shown. Most compounds without a hit are left out; they make up all but 9.6% or so of the library.

SMILES	BaF3 parental	Ba/F3 V617F tox	APP 5UTR inh	b-catenin transl	MT stabilizer	L major viab
COc1ccc(CCNC(=O)CSc2nnc(-c3ccc(F)cc3)c3ccccc23)cc1OC	–	–	–	–	–	65.2
Cc1ccc(S(=O)(=O)c2nc(Nc3ccccc3)sc2Cl)cc1	–	–	–	–	–	–
Cc1cccc(-n2nc(C)c3c(C(=O)O)cc(-c4cccs4)nc32)c1	–	–	–	–	–	–
O=C(NC1CCCCC1)N(Cc1ccccc1)Cc1ccco1	–	–	–	–	–	55
N#C/C(=C\c1c[nH]c2ccccc12)C(=O)NCC1CCCO1 (stereo not drawn)	–	–	–	–	–	–
O=C(CN(C(=O)CCC(=O)Nc1nccs1)c1ccc(F)c(Cl)c1)NCc1ccco1	–	–	–	–	–	89.6
COc1ccc2nc(Nc3nc(C)c(CCC(C)C)c(=O)[nH]3)nc(C)c2c1	–	–	–	–	–	99
O=C(Oc1c(Cl)cc(Cl)c2cccnc12)c1ccco1	–	–	–	–	–	98
CCn1c([N+](=O)[O-])nc2c1c(=O)[nH]c(=O)n2C	–	–	–	–	–	100.3
CCCCCCCn1c2c(c(=N)c3ccccc31)CCC2	77.9	98.8	–	–	–	100.4
CCOc1ccc(Cc2c(Cl)nc(SC)nc2N(C)C)cc1	–	–	–	–	22	–
NC(=O)CSc1nnc(-c2cc(-c3ccc(Cl)cc3)nc3ccccc23)o1	–	–	–	–	–	–
COc1ccc(Cc2noc(CN3CCCN(C4Cc5ccccc5C4)CC3)n2)cc1OC	–	–	–	–	–	–
O=C(c1ccco1)N1CCN(CC2CC3C=CC2C3)CC1 (stereo not drawn)	–	–	–	·	–	93
C/C(=N\NC(=O)c1c(Br)c(C)nn1C)c1ccc(NC(=O)C(C)Oc2ccc(Cl)cc2C)cc1 (stereo not drawn)	–	–	–	–	–	98
CC1(C)O[C@H]2OC([C@H](O)CON3C(=O)c4ccccc4C3=O)[C@H](O)[C@H]2O1 (stereo partly drawn)	–	–	–	·	–	–
Cc1cc(O)c(/C=N/c2ccccn2)c(=O)o1	–	–	–	–	–	–
O=C(N/N=C/c1cccs1)c1n[nH]c2c1CCC2	–	–	–	–	25	–
Cc1ccccc1NC(=O)N1CCCC(c2nc(-c3ccc(C(C)C)cc3)no2)C1 (stereo not drawn)	–	–	–	–	–	85
CN1C(=O)c2ccccc2Sc2ccc(NC(=O)N3CCCC3)cc21	–	–	–	–	–	–
CCOC(=O)/C(C#N)=C/c1cn(CCC(=O)O)nc1-c1cccc(Br)c1	–	–	–	–	–	–
CC(C)(C)NCCOc1ccc(Br)cc1	–	–	–	·	–	95
COc1ccc(C(=O)N/N=C/c2ccc3cccc(OCc4ccccc4)c3n2)cc1	–	–	–	–	–	65
COc1cc(C2CC(=O)c3c([nH]c(C(=O)OCCOC(C)C)c3C)C2)cc(OC)c1OC (stereo not drawn)	–	–	–	–	–	–
COc1ccccc1NS(=O)(=O)c1cccc(C(=O)N/N=C(\C)c2ccc3c(c2)OCCO3)c1	–	–	–	–	–	99
SMILES	BaF3 parental	Ba/F3 V617F tox	APP 5UTR inh	b-catenin transl	MT stabilizer	L major viab
CCOc1cc(CNCCCN2CCOCC2)ccc1OCC(=O)NC(C)(C)C	–	–	–	–	–	–
CCCN1C2CCCC1CC(NC(=S)Nc1cc(C)cc(C)c1)C2 (stereo not drawn)	–	–	–	–	–	54
N#CC1=C(N)N(c2ccc(Oc3ccccc3)cc2)C(=O)C1	–	–	–	–	–	91
CCOC(=O)C1=C(C)N(CCCC(=O)NCc2ccc3c(c2)OCO3)C(=O)NC1c1ccc(Br)cc1 (stereo not drawn)	–	–	–	–	–	–
CS(=O)(=O)c1nc(-c2ccccc2)c(-c2ccccc2)[nH]1	–	–	–	–	–	–
Cc1nn(Cc2ccccc2)c(C)c1NC(=O)CSc1nc2c(c(C(F)(F)F)n1)CCc1ccccc1-2	–	–	–	–	–	68
COc1ccc(/C=N/NC(=O)CN(CCc2ccccc2)S(=O)(=O)c2ccc(NC(C)=O)cc2)cc1OC	–	–	–	–	–	–
Clc1cc2cccnc2c2ccccc12	–	–	–	–	–	–
Cn1c(C(=O)NCCN2CCOCC2)cc2c(=O)n(C)c3ccccc3c21	–	–	–	·	–	–
Cc1cc(NC(=S)N(CCCN2CCN(C)CC2)Cc2ccco2)ccc1Cl	27	35	–	–	–	–
Cc1ccccc1Nc1c(-c2cccnc2)nc2ccccn12	–	–	·	–	·	·
Cc1ccc2nc(-c3ccccc3N)[nH]c2c1	–	–	–	–	–	–
COc1cccc(-n2c(CN3CCN(c4ccc(C)cc4)C(C)C3)nc3ccc([N+](=O)[O-])cc3c2=O)c1 (stereo not drawn)	–	–	–	–	–	92
C#CCSc1nnc(-c2c[nH]c3ccccc23)n1C	48.5	30.1	–	–	–	–
Cn1cnnc1SCC(=O)Nc1ccc(OC(F)F)cc1	–	–	–	–	–	–
O=C(NCCCN1CCOCC1)c1sc2cc(F)ccc2c1Cl	–	–	–	–	–	93
CCOC(=O)c1c(C)[nH]c(C(=O)CSc2nccc(C)n2)c1C	–	–	–	·	–	75
Cc1ccc(C)c(NC(=S)NC2CC3CCCC(C2)N3CC(C)C)c1 (stereo not drawn)	–	–	–	–	–	65
O=S(=O)(Nc1ccc(-c2csc(-c3ccccc3)n2)cc1)c1ccc(F)cc1	–	–	–	–	–	–
O=C(Nc1nc(-c2ccccn2)cs1)C1CCCC1	–	–	–	–	–	79
COc1cccc(C(=O)COc2ccccc2-c2ccccc2)c1	–	–	–	·	–	53
Cc1ccccc1NC(=S)NCc1ccccc1	–	–	–	–	–	59
Cc1ccc(NC(=O)CN(C)C(=O)COc2cc(F)ccc2[N+](=O)[O-])cc1	–	–	–	–	–	–
CCn1c(SCC(=O)c2cc(C)n(CC3CCCO3)c2C)nc2ccccc21 (stereo not drawn)	–	–	–	–	–	–
CCC(c1nnnn1CCOC)N1CCN(Cc2ccccc2)CC1 (stereo not drawn)	–	–	–	–	–	–
COc1ccc(/C=C/C(=O)c2nc3ccccc3n2CC(=O)c2ccc(OC)cc2)cc1	–	–	–	–	–	75
CCOC(=O)C1(Cc2ccccc2)CCCN(CCCn2cccn2)C1 (stereo not drawn)	–	–	–	–	–	91
O=C(c1nc2ncccn2n1)N1CCN(c2ccc(F)cc2)CC1	–	–	–	–	–	–
OCCn1c(-c2ccc(F)cc2)csc1=Nc1ccccc1	–	–	–	·	–	–
COc1cc(C2C(C#N)=C(N)OC3=C2C(=O)CC(C)(C)C3)ccc1OCCN1CCOCC1 (stereo not drawn)	–	–	·	–	·	·
